Measurements from ChEMBL document CHEMBL1250485, “Synthesis and activity of endomorphin-2 and morphiceptin analogues with proline surrogates in position 2” (Eur J Med Chem, 2010).
Where a SMILES comes first, the peptide text is derived from it. [ ]: non-standard residue; d: D form. d(β3hP) = O=C(O)C[C@H]1CCCN1; β3hP = O=C(O)C[C@@H]1CCCN1

Experiments:
Format in all cases: functional, tissue-based
[1] = molecular target: Delta-type opioid receptor (Mus musculus, UniProt P32300); experiment: Agonist activity at delta opioid receptor in mouse vas deferens assessed as inhibition of electrically-stimulated muscle contraction
Sequence of Delta-type opioid receptor (P32300 whole entry): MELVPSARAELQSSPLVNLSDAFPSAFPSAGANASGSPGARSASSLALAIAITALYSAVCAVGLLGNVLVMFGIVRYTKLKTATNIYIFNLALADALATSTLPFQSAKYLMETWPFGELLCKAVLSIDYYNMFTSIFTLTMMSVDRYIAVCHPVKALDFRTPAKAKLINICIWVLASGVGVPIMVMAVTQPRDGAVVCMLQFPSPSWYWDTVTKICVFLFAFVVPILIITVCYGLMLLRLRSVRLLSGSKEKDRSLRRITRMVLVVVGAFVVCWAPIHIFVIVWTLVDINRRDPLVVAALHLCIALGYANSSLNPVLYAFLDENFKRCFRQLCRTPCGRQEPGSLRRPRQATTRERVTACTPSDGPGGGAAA
Procedure, shortened: (§1)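 Isolated tissue bioassays used MVD for line 1 and GPI/LMMP for […]. IC50 is the mean of at least four experiments, obtained by nonlinear least-squares fitting to the Hill equation.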

Mu-type opioid receptor = Mu-type opioid receptor (Cavia porcellus, UniProt P97266); experiment: Agonist activity at mu opioid receptor in guinea pig ileum assessed as inhibition of electrically-stimulated muscle contraction; procedure, shortened: as §1
Sequence of Mu-type opioid receptor (P97266 whole entry): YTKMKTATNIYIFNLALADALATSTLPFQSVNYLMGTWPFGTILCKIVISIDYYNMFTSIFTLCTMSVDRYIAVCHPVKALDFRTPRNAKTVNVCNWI

[2] = molecular target: Delta-type opioid receptor (Mus musculus) (UniProt P32300); experiment: Agonist activity at delta opioid receptor in mouse vas deferens assessed as inhibition of electrically-stimulated muscle contraction at 1 uM
Sequence of Delta-type opioid receptor (Mus musculus) (P32300 whole entry): as the sequence (P32300 whole entry) above

SMILES	IC50 [1]	IC50 (Mu-type opioid receptor)	inhibition [2]
NC(=O)[C@H]1CCCN1C(=O)[C@H](Cc1ccccc1)NC(=O)C[C@H]1CCCN1C(=O)[C@@H](N)Cc1ccc(O)cc1 (H-Y[d(β3hP)]F[dP]-NH2)	0.096 µM	0.017 µM	
NC(=O)[C@H](Cc1ccccc1)NC(=O)[C@H](Cc1ccccc1)NS(=O)(=O)C[C@@H]1CCCN1C(=O)[C@@H](N)Cc1ccc(O)cc1	1.1 µM	0.73 µM	
NC(=O)[C@H](Cc1ccccc1)NC(=O)[C@H](Cc1ccccc1)NC(=O)C[C@H]1CCCN1C(=O)[C@@H](N)Cc1ccc(O)cc1	1.9 µM	0.42 µM	
NC(=O)[C@H](Cc1ccccc1)NC(=O)[C@H](Cc1ccccc1)NS(=O)(=O)[C@@H]1CCN(C(=O)[C@@H](N)Cc2ccc(O)cc2)C1	0.39 µM	0.22 µM	
NC(=O)[C@H](Cc1ccccc1)NC(=O)[C@H](Cc1ccccc1)NC(=O)C[C@@H]1CCCN1C(=O)[C@@H](N)Cc1ccc(O)cc1	1.3 µM	0.26 µM	
NC(=O)[C@H]1CCCN1C(=O)[C@H](Cc1ccccc1)NC(=O)C[C@@H]1CCCN1C(=O)[C@@H](N)Cc1ccc(O)cc1 (H-Y[β3hP]F[dP]-NH2)		1.1 µM	33.7%
NC(=O)[C@H](Cc1ccccc1)NC(=O)[C@H](Cc1ccccc1)NS(=O)(=O)[C@H]1CCN(C(=O)[C@@H](N)Cc2ccc(O)cc2)C1	0.53 µM	0.26 µM	
NC(=O)[C@H](Cc1ccccc1)NC(=O)[C@H](Cc1ccccc1)NS(=O)(=O)C[C@H]1CCCN1C(=O)[C@@H](N)Cc1ccc(O)cc1		2.7 µM	36%
